Key:
Type in all cases: functional
CCRF-CEM = assay: Growth inhibition of human CCRF-CEM cells at 10 uM after 48 hrs by coulter counter method; conditions: read-out: GI
Procedure, shortened: (§1)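 Single high-dose NCI 60-cell-line panel screen across nine tumor subpanels. Test solutions (0.2 mL) were added in duplicate to wells holding 1.8 mL of culture at 6 × 10⁴ cells/mL. Controls got PBS and DMSO at identical dilutions. Incubation was 48 h at 37 °C in humidified 5% CO₂. Cells were diluted 10-fold in saline, Coulter-counted and dilution-corrected. Results were expressed as percent growth inhibition versus control.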

HL-60(TB) = assay: Growth inhibition of human HL-60(TB) cells at 10 uM after 48 hrs by coulter counter method; conditions: HL-60, 48 h, read-out: GI
Procedure, shortened: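 Part of the NCI 60-cell-line single-high-dose panel. Cells were seeded at 6 × 10⁴ cells/mL with test solution in duplicate wells, alongside PBS/DMSO controls at identical dilutions. Plates were held 48 h at 37 °C in a humidified 5% CO₂ incubator. Cells were then diluted 10-fold in saline and counted by Coulter counter, with counts corrected for dilution. Results are percent growth of treated cells, reported as GI %.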

K562 = assay: Growth inhibition of human K562 cells at 10 uM after 48 hrs by coulter counter method; conditions: K562, 48 h, read-out: GI; procedure, shortened: as §1
MOLT-4 = assay: Growth inhibition of human MOLT4 cells at 10 uM after 48 hrs by coulter counter method; conditions: MOLT-4, 48 h, read-out: GI; procedure, shortened: as §1
SR = assay: Growth inhibition of human SR cells at 10 uM after 48 hrs by coulter counter method; conditions: read-out: GI; procedure, shortened: as §1
A549 = assay: Growth inhibition of human A549 cells at 10 uM after 48 hrs by coulter counter method; conditions: A549, 48 h, read-out: GI; procedure, shortened: as §1
NCI-H226 = assay: Growth inhibition of human NCI-H226 cells at 10 uM after 48 hrs by coulter counter method; conditions: NCI-H226, 48 h, read-out: GI; procedure, shortened: as §1
NCI-H23 = assay: Growth inhibition of human NCI-H23 cells at 10 uM after 48 hrs by coulter counter method; conditions: NCI-H23, 48 h, read-out: GI; procedure, shortened: as §1
NCI-H522 = assay: Growth inhibition of human NCI-H522 cells at 10 uM after 48 hrs by coulter counter method; conditions: NCI-H522, 48 h, read-out: GI; procedure, shortened: as §1
COLO 205 = assay: Growth inhibition of human COLO205 cells at 10 uM after 48 hrs by coulter counter method; conditions: COLO 205, 48 h, read-out: GI; procedure, shortened: as §1
HCT-116 = assay: Growth inhibition of human HCT116 cells at 10 uM after 48 hrs by coulter counter method; conditions: HCT-116, 48 h, read-out: GI; procedure, shortened: as §1
KM12 = assay: Growth inhibition of human KM12 cells at 10 uM after 48 hrs by coulter counter method; conditions: KM12, 48 h, read-out: GI; procedure, shortened: as §1
SF-268 = assay: Growth inhibition of human SF268 cells at 10 uM after 48 hrs by coulter counter method; conditions: SF-268, 48 h, read-out: GI; procedure, shortened: as §1
SF-539 = assay: Growth inhibition of human SF539 cells at 10 uM after 48 hrs by coulter counter method; conditions: SF-539, 48 h, read-out: GI; procedure, shortened: as §1
SNB-75 = assay: Growth inhibition of human SNB75 cells at 10 uM after 48 hrs by coulter counter method; conditions: SNB-75, 48 h, read-out: GI; procedure, shortened: as §1
U-251 = assay: Growth inhibition of human U251 cells at 10 uM after 48 hrs by coulter counter method; conditions: U-251, 48 h, read-out: GI; procedure, shortened: as §1
M14 = assay: Growth inhibition of human M14 cells at 10 uM after 48 hrs by coulter counter method; conditions: M14, 48 h, read-out: GI; procedure, shortened: as §1
SK-MEL-2 = assay: Growth inhibition of human SK-MEL-2 cells at 10 uM after 48 hrs by coulter counter method; conditions: SK-MEL-2, 48 h, read-out: GI; procedure, shortened: as §1
SK-MEL-28 = assay: Growth inhibition of human SK-MEL-28 cells at 10 uM after 48 hrs by coulter counter method; conditions: SK-MEL-28, 48 h, read-out: GI; procedure, shortened: as §1
UACC-62 = assay: Growth inhibition of human UACC62 cells at 10 uM after 48 hrs by coulter counter method; conditions: UACC-62, 48 h, read-out: GI; procedure, shortened: as §1
IGROV-1 = assay: Growth inhibition of human IGROV1 cells at 10 uM after 48 hrs by coulter counter method; conditions: IGROV-1, 48 h, read-out: GI; procedure, shortened: as §1
OVCAR-4 = assay: Growth inhibition of human OVCAR4 cells at 10 uM after 48 hrs by coulter counter method; conditions: OVCAR-4, 48 h, read-out: GI; procedure, shortened: as §1
OVCAR-8 = assay: Growth inhibition of human OVCAR8 cells at 10 uM after 48 hrs by coulter counter method; conditions: OVCAR-8, 48 h, read-out: GI; procedure, shortened: as §1
SK-OV-3 = assay: Growth inhibition of human SKOV3 cells at 10 uM after 48 hrs by coulter counter method; conditions: SK-OV-3, 48 h, read-out: GI; procedure, shortened: as §1
786-0 = assay: Growth inhibition of human 786-0 cells at 10 uM after 48 hrs by coulter counter method; conditions: 786-0, 48 h, read-out: GI; procedure, shortened: as §1
CAKI-1 = assay: Growth inhibition of human Caki1 cells at 10 uM after 48 hrs by coulter counter method; conditions: CAKI-1, 48 h, read-out: GI; procedure, shortened: as §1
SN12C = assay: Growth inhibition of human SN12C cells at 10 uM after 48 hrs by coulter counter method; conditions: read-out: GI; procedure, shortened: as §1
UO-31 = assay: Growth inhibition of human UO31 cells at 10 uM after 48 hrs by coulter counter method; conditions: UO-31, 48 h, read-out: GI; procedure, shortened: as §1
PC-3 = assay: Growth inhibition of human PC3 cells at 10 uM after 48 hrs by coulter counter method; conditions: PC-3, 48 h, read-out: GI; procedure, shortened: as §1
MCF7 = assay: Growth inhibition of human MCF7 cells at 10 uM after 48 hrs by coulter counter method; conditions: MCF7, 48 h, read-out: GI; procedure, shortened: as §1
MDA-MB-231 = assay: Growth inhibition of human MDA-MB-231 cells at 10 uM after 48 hrs by coulter counter method; conditions: MDA-MB-231, 48 h, read-out: GI; procedure, shortened: as §1
[1] = Growth inhibition of human Hs 578T cells at 10 uM after 48 hrs by coulter counter method; conditions: read-out: GI; procedure, shortened: as §1
T47D = assay: Growth inhibition of human T47D cells at 10 uM after 48 hrs by coulter counter method; conditions: read-out: GI; procedure, shortened: as §1
MDA-MB-468 = assay: Growth inhibition of human MDA-MB-468 cells at 10 uM after 48 hrs by coulter counter method; conditions: MDA-MB-468, 48 h, read-out: GI; procedure, shortened: as §1
HOP-92 = assay: Growth inhibition of human HOP92 cells at 10 uM after 48 hrs by coulter counter method; conditions: HOP-92, 48 h, read-out: GI; procedure, shortened: as §1

Compound | inhibition of growth at 10 µM (HL-60(TB)) [%] | inhibition of growth at 10 µM (MOLT-4) [%] | inhibition of growth at 10 µM (SR) [%] | inhibition of growth at 10 µM (NCI-H226) [%] | inhibition of growth at 10 µM (NCI-H23) [%] | inhibition of growth at 10 µM (NCI-H522) [%] | inhibition of growth at 10 µM (COLO 205) [%] | inhibition of growth at 10 µM (HCT-116) [%] | inhibition of growth at 10 µM (KM12) [%] | inhibition of growth at 10 µM (SF-268) [%] | inhibition of growth at 10 µM (SF-539) [%] | inhibition of growth at 10 µM (SNB-75) [%] | inhibition of growth at 10 µM (U-251) [%] | inhibition of growth at 10 µM (M14) [%] | inhibition of growth at 10 µM (SK-MEL-2) [%] | inhibition of growth at 10 µM (SK-MEL-28) [%] | inhibition of growth at 10 µM (UACC-62) [%] | inhibition of growth at 10 µM (IGROV-1) [%] | inhibition of growth at 10 µM (OVCAR-4) [%] | inhibition of growth at 10 µM (OVCAR-8) [%] | other results
COc1ccc(-n2c(SC)nc3ccccc3c2=O)cc1 | 30 | 30 | 30 | 30 | 30 | 30 | 30 | 30 | 30 | 30 | 30 | 30 | 30 | 30 | 30 | 30 | 30 | 30 | 30 | 30 | inhibition of growth at 10 µM (CCRF-CEM): 30%; inhibition of growth at 10 µM (K562): 30.1%; inhibition of growth at 10 µM (A549): 30%; inhibition of growth at 10 µM (SK-OV-3): 30%; inhibition of growth at 10 µM (786-0): 30%; inhibition of growth at 10 µM (CAKI-1): 30%; inhibition of growth at 10 µM (SN12C): 30%; inhibition of growth at 10 µM (UO-31): 30%; inhibition of growth at 10 µM (PC-3): 30%; inhibition of growth at 10 µM (MCF7): 30%; inhibition of growth at 10 µM (MDA-MB-231): 30%; inhibition of growth at 10 µM [1]: 30%; inhibition of growth at 10 µM (T47D): 30%; inhibition of growth at 10 µM (MDA-MB-468): 30%
COc1ccc(C(=O)CSc2nc3ccccc3c(=O)n2-c2ccc(Cl)cc2)cc1 | 30 | 30 | 30 | 30 | 30 | < 30 | 48.9 | 30 | 30 | 48.8 | 48.6 | 71.1 | 65.1 | 38.4 | 34.2 | 37.3 | 42.2 | 48.9 | 53.5 | 76.2 | inhibition of growth at 10 µM (SK-OV-3): 44.7%; inhibition of growth at 10 µM (786-0): 41.3%; inhibition of growth at 10 µM (SN12C): 30%; inhibition of growth at 10 µM (UO-31): 37.2%; inhibition of growth at 10 µM (PC-3): 30%; inhibition of growth at 10 µM (MCF7): 30%; inhibition of growth at 10 µM (MDA-MB-231): 40.9%; inhibition of growth at 10 µM [1]: 30%; inhibition of growth at 10 µM (T47D): 30%; inhibition of growth at 10 µM (MDA-MB-468): 35.4%
COc1ccc(C(=O)CSc2nc3ccccc3c(=O)n2-c2ccc(OC)cc2)cc1 | 43 | 49.4 | 34.9 | 30 | 30 | < 30 | 30 | 30 | 30 | 30 | 30 | 30 | 30 | 30 | 30 | 30 | 30 | 30 | 30 | 30 | inhibition of growth at 10 µM (CCRF-CEM): 70.3%; inhibition of growth at 10 µM (A549): 30.8%; inhibition of growth at 10 µM (HOP-92): 30%; inhibition of growth at 10 µM (SK-OV-3): 30%; inhibition of growth at 10 µM (786-0): 30%; inhibition of growth at 10 µM (SN12C): 30%; inhibition of growth at 10 µM (UO-31): 30.3%; inhibition of growth at 10 µM (PC-3): 30%; inhibition of growth at 10 µM (MCF7): 30%; inhibition of growth at 10 µM (MDA-MB-231): 30%; inhibition of growth at 10 µM [1]: 30%; inhibition of growth at 10 µM (T47D): 30%; inhibition of growth at 10 µM (MDA-MB-468): 30.8%

— ChEMBL document CHEMBL1629431, “Synthesis and antitumor activity of some 2, 3-disubstituted quinazolin-4(3H)-ones and 4, 6- disubstituted- 1, 2, 3, 4-tetrahydroquinazolin-2H-ones” (2010)
